# NR2E3 ag-1: activates human photoreceptor nuclear receptor NR2E3; Q9Y5X4; GST-NR2E3/biotin-RetCOR TR-FRET, 1536-well; inhibition of corepressor binding, % at 4.78 µM; actives 0.12% (n = 320,000);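 active means percent inhibition above the cutoff of mean plus 3 SD of all tested compounds, set per screening campaign, cut at about 20% in these data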
# Target sequence (Q9Y5X4 whole entry, looked up): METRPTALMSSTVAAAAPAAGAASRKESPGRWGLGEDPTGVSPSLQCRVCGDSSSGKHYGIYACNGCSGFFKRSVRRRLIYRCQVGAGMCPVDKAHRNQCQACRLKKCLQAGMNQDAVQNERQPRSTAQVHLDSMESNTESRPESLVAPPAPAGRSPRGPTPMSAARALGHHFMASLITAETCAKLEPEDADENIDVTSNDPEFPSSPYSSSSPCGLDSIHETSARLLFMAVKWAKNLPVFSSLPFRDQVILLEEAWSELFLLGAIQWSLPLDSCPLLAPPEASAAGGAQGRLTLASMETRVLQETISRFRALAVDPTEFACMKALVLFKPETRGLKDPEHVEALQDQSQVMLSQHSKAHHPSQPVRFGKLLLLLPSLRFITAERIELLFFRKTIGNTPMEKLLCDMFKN
#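 Material: NR2E3–RetCOR corepressor complex / Amount: 1.35 nM GST-NR2E3 / Medium: Tris pH 7.5 / Compound: single nominal compound dose of 4.8 µM / Incubation: 5 h at 4 °C / Technique: TR-FRET, Eu(K)-anti-GST donor, streptavidin-D2 acceptor, ex 340, em 617/671 nm / Read-out basis: percent loss of FRET ratio relative to control wells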
# Rev-erbA mod: modulates human Rev-erb alpha binding to DNA. Rev-erbα–FITC-DNA binding, fluorescence polarization, 90 min. activity, % at 10 µM. actives 0.79% (n = 370,000);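 active means activity above about 14%, limit read from the data; passing the limit was not always enough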
# PG9 Ab binder: binds the HIV-1 gp120 antibody PG9. AID 624416. TR-FRET gp120-PG9 antibody binding. actives 0.43% (n = 360,000). inhibition, % at 6.7 µM; in the data active means inhibition above about 8.5%
# NR2E3 ag-2: agonists of human NR2E3 nuclear receptor | AID 602229 | actives 0.35% (n = 360,000) | CHO-S Gal4-NCOR/VP16-NR2E3 two-hybrid, luciferase | Q9Y5X4 | inhibition of corepressor binding, % at 3.98 µM;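 active means inhibition above the mean of all tested compounds plus 3 SD, cut at about 70% in these data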;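 further: higher means lower luciferase signal from less NR2E3 corepressor binding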
# rCAG binder: molecules binding r(CAG) RNA repeats; actives 1.3% (n = 370,000); AID 651821; r(CAG) RNA repeat, TO-PRO-1 dye displacement fluorescence; inhibition, % at 3 µM;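 active means inhibition above the plate cutoff, the mean of all test compounds on that plate plus 3 SD, cut at about 35% in these data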;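 further: higher means more dye released from RNA so lower well fluorescence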
# rCAG binder conf: r(CAG) RNA repeat binding, confirmation | shares compounds with rCAG binder | TO-PRO-1 dye displacement fluorescence | inhibition, % at 3 µM | actives 70% (n = 4,300) | AID 652065;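 active means inhibition above a per-plate cutoff, the mean inhibition of sample wells plus 3 SD, cut at about 35% in these data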;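 further: loss of TO-PRO-1 fluorescence as compound displaces dye from 1x1 AA loop RNA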
# DNA CAG counter: disrupts DNA CAG TO-PRO-1 complex, flagging rCAG hits. shares compounds with rCAG binder. d(CAG) DNA oligo TO-PRO-1 dye displacement, fluorescence. inhibition, % at 3 µM. actives 94% (n = 4,300). AID 652068;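 active means inhibition above its plate's cutoff, the mean test-well inhibition plus 3 SD, cut at about 4.8% in these data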;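 further: hits displace the dye from DNA and so lower well fluorescence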
# DNA CAG DR: counter-screen for rCAG binders: inhibitors of DNA CAG TO-PRO-1 complex; shares compounds with rCAG binder; DNA CAG/GTC duplex TO-PRO-1 dye displacement fluorescence; IC50, µM; actives 20% (n = 250); AID 686960; in the data active means IC50 below about 10 µM
# Numbers stand for hits; – = inactive; · = not tested or not shown. Compounds with a hit are over-represented: about 2.6% of the library has one in this group of screens.
SMILES,NR2E3 ag-1,Rev-erbA mod,PG9 Ab binder,NR2E3 ag-2,rCAG binder,rCAG binder conf,DNA CAG counter,others
Cc1cc(Br)cn2c(Cc3cccc(Cl)c3)c(-c3ccco3)nc12,·,–,–,–,41.7,–,5.2,
CN1C(=O)c2cc(NC(=O)Nc3ccccc3)ccc2OC[C@H]2O[C@@H](CC(=O)NCC(F)(F)F)CC[C@@H]21,·,–,·,·,–,·,·,
CCOC(=O)c1sc(NC(=O)c2ccccc2C(=O)O)c(C(=O)OCC)c1C,–,–,–,–,45,35,7.7,
CCCCn1c(N)c(N(CCC(C)C)C(=O)COC(=O)c2ccc3ccccc3c2)c(=O)[nH]c1=O,·,–,–,–,–,·,·,
Oc1ccc(-c2cc(-c3ccc(O)cc3)nc(-c3ccccc3)n2)cc1,–,–,–,–,65,51,26,DNA CAG DR=–
Cc1ccc(NC(=O)C2=CC=CN3CCS(=O)(=O)N=C23)cc1,–,–,–,–,–,·,·,
O=Cc1cc([B-](F)(F)F)cs1,·,–,–,·,–,·,·,
COc1cc(/C=C2/SC(=S)N(Cc3ccccc3)C2=O)ccc1OCC(=O)O,–,–,–,–,72,86,55,
O=C(NC1=NCCS1)c1ccc(F)c(S(=O)(=O)N2CCOCC2)c1,·,–,–,–,–,·,·,
Cc1ccc(OCC(=O)N2CCN(c3nnc(-c4ccc(C)cc4)c4ccccc34)CC2)cc1,–,–,–,–,–,·,·,
O=C(COC(=O)c1c(F)cccc1Cl)NC(=O)Nc1ccc2c(c1)OCCO2,–,–,–,–,–,·,·,
COCCCNc1nc2ccccc2nc1NS(=O)(=O)c1cccc(Cl)c1,–,–,–,–,38,–,6.7,
COC(=O)c1sc(NC(=S)NC(=O)c2ccccc2)nc1C,–,–,–,–,–,·,·,
NS(=O)(=O)c1ccc(-c2ccc(/C=C3\SC(=S)N(C4CCS(=O)(=O)C4)C3=O)o2)cc1 (stereo not given),–,–,–,–,35,–,14,
CC1(C(=O)NS(=O)(=O)c2ccccc2Cl)CCN1C(=O)CCc1ccc(Cl)cc1Cl (stereo not given),·,–,–,–,47,36,7.3,
O=C(N/N=C/c1ccc([N+](=O)[O-])o1)c1ccccc1NS(=O)(=O)c1cccs1,–,–,–,–,45,41,15,
NNc1nc2c(F)cccc2s1,–,–,–,–,–,·,·,
CCOCCCNC(=O)CN1CCN(S(=O)(=O)c2ccc3c(c2)CCC3)CC1,–,–,–,–,–,·,·,
O=C1NC[C@@H](c2ccccc2)OC(=O)[C@H](Cc2ccc(F)cc2)C/C=C\C[C@H]1CC(=O)N(CCO)Cc1ccccc1,·,–,–,–,–,·,·,
COc1ccccc1-c1cnc(C(O)c2ccc(Cl)cc2)[nH]1 (stereo not given),·,–,–,–,–,·,·,
CC1(C(=O)NS(=O)(=O)c2ccc3c(c2)CCO3)CCN1C(=O)c1ccccc1CCc1ccccc1 (stereo not given),·,–,–,–,42,42,11,
COc1ccc(NC(=O)Nc2ccc3c(c2)C(=O)N([C@H](C)CO)C[C@H](C)[C@H](CN(C)Cc2ccc(C(=O)O)cc2)OCCCC[C@@H](C)O3)cc1,·,–,–,–,37,42,10,
CCc1nc2nc(C)c(NS(=O)(=O)c3ccc(C4CCCCC4)cc3)c(=O)n2[nH]1,–,–,–,–,49.2,44.4,14.0,
CC1(C(=O)NS(=O)(=O)c2cccc(F)c2)CCN1C(=O)Cc1ccccc1Cl (stereo not given),·,–,–,–,–,·,·,
CC1CCN(CC(=O)Nc2nn(-c3ccccc3)nc2C(N)=O)CC1,–,–,–,–,–,·,·,
SMILES,NR2E3 ag-1,Rev-erbA mod,PG9 Ab binder,NR2E3 ag-2,rCAG binder,rCAG binder conf,DNA CAG counter,others
C[C@@H]1CN([C@H](C)CO)C(=O)CCCn2cc(nn2)CO[C@H]1CN(C)S(=O)(=O)c1cn(C)cn1,·,–,–,·,–,·,·,
O=C1Nc2ccccc2C(=O)N(C2CCCC2)C1C(=O)NC1CC1 (stereo not given),·,–,–,·,–,·,·,
O=C(CC(CC(=O)c1ccc(Cl)cc1)c1ccccc1C(=O)O)c1ccc(Cl)cc1,–,–,–,–,42,54,13,
CCCCN1C(=O)/C(=C/C=C2\N(C)c3ccccc3C2(C)C)SC1=S,–,·,·,·,·,·,·,
CCC(=O)Oc1ccc2c(=O)c(-c3ccc4ccccc4n3)c(CC)oc2c1C,–,–,–,–,–,·,·,
O=C(Nc1cccc(S(=O)(=O)Nc2ccccc2Cl)c1)c1ccc(N2CCCC2)c([N+](=O)[O-])c1,–,–,–,–,61,44,21,
O=C(N/N=C/c1ccc(-c2ccc(S(=O)(=O)Nc3ncccn3)cc2)o1)c1cc2ccccc2cc1O,–,–,–,–,82,75,39,
COC[C@@H]1CCCN1c1cccc2c1S(=O)(=O)N1CC[C@@H](C1)O2,·,–,·,·,–,·,·,
CC(=O)c1sc2nc(CSc3nnnn3-c3ccccc3)[nH]c(=O)c2c1C,–,–,–,–,38.9,49.4,29.0,
C=CCSc1nnc(-c2ccccc2N=Cc2c(C)[nH]n(-c3ccccc3)c2=O)c(=O)[nH]1,–,–,–,–,41,–,9.6,
O=[N+]([O-])c1ccc(Cl)c(S(=O)(=O)Nc2cccc(-c3ccc(N4CCOCC4)nn3)c2)c1,–,–,–,–,38,–,9.9,
CCCCCCCCN1[C@@H](CC(=O)O)c2cc(C(F)(F)F)ccc2S1(=O)=O,–,–,–,–,40,–,–,
CC(C)(C)c1ccc(S(=O)(=O)NC(=O)C2(C)CCN2C(=O)Cc2cc(F)ccc2F)cc1 (stereo not given),·,–,–,–,38.3,–,5.6,
Oc1ccc2ccccc2c1C=NN1CCN(Cc2ccc(Cl)cc2)CC1,·,–,·,·,–,·,·,
CCOC(=O)c1c(CC(C)C)csc1NC(=O)c1ccccc1C(=O)O,–,–,–,–,47,45,12,
CC1CCC(NC(=O)c2[nH]c(C(F)(F)F)nc2-c2ccccc2)CC1 (stereo not given),·,–,–,–,–,·,·,
O=C1CC(c2ccc(O)c(O)c2)Oc2c1ccc(O)c2O (stereo not given),–,–,–,–,48,49,21,
Cc1ccc(S(=O)(=O)NC(=O)Nc2cccc(S(=O)(=O)N(C)C)c2)cc1,·,–,–,–,–,·,·,
CCN(CC)c1ccc2cc(C(=O)Nc3ccccn3)c(=O)oc2c1,–,–,–,–,–,·,·,
COc1cccc(/C=C2\Oc3cc(OCC(=O)N4CCC[C@H]4C(=O)O)ccc3C2=O)c1,–,–,–,–,37,44,13,
Cc1ccc(S(=O)(=O)/N=C2/NC(=O)/C(=C/c3ccc(Br)o3)S2)cc1,–,–,–,–,93,83,54,
CC(C)C(=O)N[C@H]1[C@H](O)CCC[C@]12C(=O)N(Cc1ccccc1)c1ccccc12,·,–,·,·,–,·,·,
O=C(O)c1ccc2c(c1)C(=O)/C(=C/c1ccccc1)C2=O,–,–,–,–,–,·,·,
Cc1ccc2c(c1)c(CC(=O)Nc1ccc(C)c(F)c1)c(C(=O)O)n2C,–,–,–,–,49,44,13,

# Compound activity (PubChem BioAssay)
